Test results as given in ChEMBL document CHEMBL3108710, “Discovery of a novel class of dimeric Smac mimetics as potent IAP antagonists resulting in a clinical candidate for the treatment of cancer (AZD5582)” (J Med Chem, 2013).
Blank lines part the entries; values can stand above or below the compound they belong to. The source made the active and inactive calls. No cut-off for these calls is given here.

Assays:
[1] = AUC in Han Wistar rat at 0.8 mg/kg, iv by LC-MS/MS analysis; assay type: ADME, organism-based; set-up: dose 0.8 mg/kg, route intravenous; conditions: plasma
Summary of the method: (§1)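 Rat PK after a single intravenous bolus. Parameters derived from plasma levels: total plasma clearance, steady-state volume of distribution, half-life and AUC.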

[2] = Elimination half life in Han Wistar rat at 0.8 mg/kg, iv by LC-MS/MS analysis; assay type: ADME, organism-based; set-up: dose 0.8 mg/kg, route intravenous; conditions: in vivo, read-out: beta t1/2 (converted); summary of the method: as §1
[3] = Volume of distribution at steady state in Han Wistar rat at 0.8 mg/kg, iv by LC-MS/MS analysis; assay type: ADME, organism-based; set-up: dose 0.8 mg/kg, route intravenous; conditions: in vivo, read-out: Vdss; summary of the method: as §1
[4] = Total plasma clearance in Han Wistar rat at 0.8 mg/kg, iv by LC-MS/MS analysis; assay type: ADME, organism-based; set-up: dose 0.8 mg/kg, route intravenous; summary of the method: as §1
MDA-MB-231 [5] = experiment: Antiproliferative activity against human MDA-MB-231 cells assessed as growth inhibition after 48 hrs by Alamar Blue assay; assay type: functional; conditions: MDA-MB-231, 48 h
[6] = molecular target: T1, Baculoviral IAP repeat-containing protein 2 (Homo sapiens, UniProt Q13490); experiment: Binding affinity to cIAP1 in human MDA-MB-231 cells assessed as induction of protein degradation after 1 hr by ELISA; assay type: cell-based
[7] = Aqueous solubility of the compound at pH 4 to 6; assay type: physicochemical
[8] = AUC in Han Wistar rat at 1 mg/kg, iv by LC-MS/MS analysis; assay type: ADME, organism-based; set-up: dose 1 mg/kg, route intravenous; conditions: plasma; summary of the method: as §1
[9] = Elimination half life in Han Wistar rat at 1 mg/kg, iv by LC-MS/MS analysis; assay type: ADME, organism-based; set-up: dose 1 mg/kg, route intravenous; conditions: in vivo, read-out: beta t1/2 (converted); summary of the method: as §1
[10] = Volume of distribution at steady state in Han Wistar rat at 1 mg/kg, iv by LC-MS/MS analysis; assay type: ADME, organism-based; set-up: dose 1 mg/kg, route intravenous; conditions: in vivo, read-out: Vdss; summary of the method: as §1
[11] = Total plasma clearance in Han Wistar rat at 1 mg/kg, iv by LC-MS/MS analysis; assay type: ADME, organism-based; set-up: dose 1 mg/kg, route intravenous; summary of the method: as §1
[12] = Chemical stability of the compound assessed as amide hydrolysis at pH >8; assay type: physicochemical
[13] = Chemical stability of the compound assessed as amide hydrolysis at pH 1; assay type: physicochemical; conditions: buffer
[14] = Photostability of the compound; assay type: physicochemical
[15] = Hydrolytic stability of the compound at pH 4 to 6; assay type: physicochemical; conditions: buffer
[16] = molecular target: T2, E3 ubiquitin-protein ligase XIAP (Homo sapiens, UniProt P98170); experiment: Displacement of AbuRPFK-5FAM from GST-tagged XIAP BIR2 domain ([…] to P260) (unknown origin) after 20 mins by fluorescence polarization assay
Summary of the method: (§2)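 Competitive fluorescence polarization binding assay. Measures displacement of a 5-carboxyfluorescein-tagged synthetic peptide from the AVPI groove of the isolated BIR domain.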

[17] = molecular target: T3, Baculoviral IAP repeat-containing protein 3 (Homo sapiens, UniProt Q13489); experiment: Displacement of AbuRPFK-5FAM from GST-tagged cIAP2 BIR3 domain (I235 to A336) (unknown origin) after 20 mins by fluorescence polarization assay; summary of the method: as §2
[18] = AUC in Han Wistar rat at 0.5 mg/kg, iv by LC-MS/MS analysis; assay type: ADME, organism-based; set-up: dose 0.5 mg/kg, route intravenous; conditions: plasma; summary of the method: as §1
[19] = Elimination half life in Han Wistar rat at 0.5 mg/kg, iv by LC-MS/MS analysis; assay type: ADME, organism-based; set-up: dose 0.5 mg/kg, route intravenous; conditions: in vivo, read-out: beta t1/2 (converted); summary of the method: as §1
[20] = Volume of distribution at steady state in Han Wistar rat at 0.5 mg/kg, iv by LC-MS/MS analysis; assay type: ADME, organism-based; set-up: dose 0.5 mg/kg, route intravenous; conditions: in vivo, read-out: Vdss; summary of the method: as §1
[21] = Total plasma clearance in Han Wistar rat at 0.5 mg/kg, iv by LC-MS/MS analysis; assay type: ADME, organism-based; set-up: dose 0.5 mg/kg, route intravenous; summary of the method: as §1
[22] = Apparent permeability from apical to basolateral side in human Caco2 cells; assay type: ADME, cell-based; conditions: Caco-2
[23] = molecular target: T2, E3 ubiquitin-protein ligase XIAP; experiment: Displacement of AbuRPFK-5FAM from GST-tagged XIAP BIR3 domain (N252 to E350) (unknown origin) after 20 mins by fluorescence polarization assay; summary of the method: as §2
[24] = molecular target: T1, Baculoviral IAP repeat-containing protein 2; experiment: Displacement of AbuRPFK-5FAM from GST-tagged cIAP1 BIR3 domain (L250 to G350) (unknown origin) after 20 mins by fluorescence polarization assay; summary of the method: as §2
BT-549 = experiment: Growth inhibition of human BT549 cells; assay type: functional, cell-based
647-V = experiment: Growth inhibition of human 647V cells; assay type: functional, cell-based
MIA PaCa-2 = experiment: Growth inhibition of human MIAPaCa2 cells; assay type: functional, cell-based
Homo sapiens = species on record: Homo sapiens; experiment: Growth inhibition of human 97-7 cells; assay type: functional
MDA-MB-231 [25] = experiment: Antitumor activity against human MDA-MB-231 cells xenografted in CB17 SCID mouse assessed as tumor growth inhibition at 0.1 to 3 mg/kg, iv administered once a week for 2 weeks measured twice a week for 78 days; assay type: functional, organism-based
Summary of the method: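 MDA-MB-231 tumors were implanted orthotopically in mice and grown to about 120 mm³ average. Vehicle or compound was then given intravenously once weekly for 2 weeks, at 0.1, 0.5 or 3.0 mg/kg. Tumor volume was measured twice weekly for 78 days and reported as geometric mean ± SE.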

Mus musculus [26] = experiment: Induction of caspase-3 cleavage in tumor of CB17 SCID mouse xenografted with human MDA-MB-231 cells at 0.05 to 3 mg/kg, iv after 4 to 18 hrs by ELISA; assay type: functional, organism-based
Summary of the method: (§3)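 Mice bearing MDA-MB-231 xenografts received a single intravenous dose. Intratumoral cIAP1 protein and cleaved caspase-3 levels were measured at 4, 6 and 18 h postdose.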

Mus musculus [27] = experiment: Induction of cIAP1 degradation in tumor of CB17 SCID mouse xenografted with human MDA-MB-231 cells at 0.05 to 3 mg/kg, iv up to 18 hrs by ELISA; assay type: functional, organism-based; summary of the method: as §3
MDA-MB-231 [28] = experiment: Induction of apoptosis in human MDA-MB-231 cells assessed as cell death at 0.5 to 1.5 nM preincubated for 1 to 3 hrs followed by compound-washout measured after 72 hrs by MTS assay; assay type: functional, cell-based
Summary of the method: (§4)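 MDA-MB-231 cells were exposed to increasing compound concentrations for 1 or 3 h, rinsed, then given drug-free medium. Active caspase-3 per well was read at 24 h total. Survival was measured by MTS at 72 h total; 0% survival means complete cell death.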

MDA-MB-231 [29] = experiment: Induction of apoptosis in human MDA-MB-231 cells assessed as caspase-3 cleavage at 0.5 to 1.5 nM preincubated for 1 to 3 hrs followed by compound-washout measured after 24 hrs by luciferase reporter gene assay; assay type: functional, cell-based; summary of the method: as §4
[30] = molecular target: T2, E3 ubiquitin-protein ligase XIAP; experiment: Inhibition of XIAP-caspase-9 interaction in human MDA-MB-231 cells at 1 uM after 4 hrs by immunoprecipitation assay; assay type: cell-based
Summary of the method: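 MDA-MB-231 cells were left untreated or exposed to 1 μM compound for 4 h. Caspase-9 was immunoprecipitated from the lysates, and caspase-9–XIAP complexes were detected by blotting.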

[31] = molecular target: T2, E3 ubiquitin-protein ligase XIAP; experiment: Binding affinity to XIAP in human MDA-MB-231 cells assessed as effect on protein level at 0.1 to 100 nM after 4 hrs by Western blotting analysis; assay type: cell-based
Summary of the method: (§5)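 MDA-MB-231 cells were treated with a range of compound concentrations. IAP protein levels were assessed by western blot: cIAP2 after 1 h, XIAP after 4 h.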

[32] = molecular target: T3, Baculoviral IAP repeat-containing protein 3; experiment: Binding affinity to cIAP2 in human MDA-MB-231 cells assessed as induction of protein degradation at 0.03 to 1 nM after 1 hr by Western blotting analysis; assay type: cell-based; summary of the method: as §5
[33] = molecular target: T1, Baculoviral IAP repeat-containing protein 2; experiment: Binding affinity to cIAP1 in human MDA-MB-231 cells assessed as induction of protein degradation after 1 hr by Western blotting analysis; assay type: cell-based

T2 sequence (P98170 whole entry, the tested form may be a part): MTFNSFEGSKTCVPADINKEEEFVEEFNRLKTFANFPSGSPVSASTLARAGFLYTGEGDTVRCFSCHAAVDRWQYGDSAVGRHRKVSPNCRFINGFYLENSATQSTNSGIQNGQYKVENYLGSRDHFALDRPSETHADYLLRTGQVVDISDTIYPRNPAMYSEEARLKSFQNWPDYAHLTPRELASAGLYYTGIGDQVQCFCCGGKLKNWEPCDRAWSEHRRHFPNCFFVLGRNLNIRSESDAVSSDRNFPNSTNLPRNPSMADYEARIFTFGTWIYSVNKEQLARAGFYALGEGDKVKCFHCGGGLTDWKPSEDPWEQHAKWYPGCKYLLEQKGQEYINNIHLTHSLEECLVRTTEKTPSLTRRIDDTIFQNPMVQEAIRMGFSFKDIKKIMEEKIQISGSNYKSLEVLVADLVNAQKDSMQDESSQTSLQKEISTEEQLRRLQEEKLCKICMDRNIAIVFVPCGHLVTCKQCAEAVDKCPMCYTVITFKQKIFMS
T1 sequence (Q13490 whole entry): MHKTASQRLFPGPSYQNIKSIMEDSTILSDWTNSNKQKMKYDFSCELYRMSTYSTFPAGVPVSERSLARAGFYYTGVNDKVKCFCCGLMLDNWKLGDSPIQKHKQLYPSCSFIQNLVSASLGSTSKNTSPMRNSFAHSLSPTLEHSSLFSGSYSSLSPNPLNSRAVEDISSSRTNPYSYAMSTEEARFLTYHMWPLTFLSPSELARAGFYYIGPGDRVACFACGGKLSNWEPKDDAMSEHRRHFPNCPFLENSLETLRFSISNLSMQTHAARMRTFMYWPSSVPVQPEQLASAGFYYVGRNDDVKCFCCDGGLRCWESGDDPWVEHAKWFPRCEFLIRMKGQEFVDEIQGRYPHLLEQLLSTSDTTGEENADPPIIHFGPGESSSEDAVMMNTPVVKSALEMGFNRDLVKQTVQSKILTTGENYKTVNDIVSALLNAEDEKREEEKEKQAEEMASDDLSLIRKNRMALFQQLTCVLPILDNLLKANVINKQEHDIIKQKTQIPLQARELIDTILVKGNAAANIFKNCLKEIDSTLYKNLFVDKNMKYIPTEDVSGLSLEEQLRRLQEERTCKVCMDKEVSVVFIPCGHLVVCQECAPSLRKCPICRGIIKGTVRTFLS
T3 sequence (Q13489 whole entry, the tested form may be a part): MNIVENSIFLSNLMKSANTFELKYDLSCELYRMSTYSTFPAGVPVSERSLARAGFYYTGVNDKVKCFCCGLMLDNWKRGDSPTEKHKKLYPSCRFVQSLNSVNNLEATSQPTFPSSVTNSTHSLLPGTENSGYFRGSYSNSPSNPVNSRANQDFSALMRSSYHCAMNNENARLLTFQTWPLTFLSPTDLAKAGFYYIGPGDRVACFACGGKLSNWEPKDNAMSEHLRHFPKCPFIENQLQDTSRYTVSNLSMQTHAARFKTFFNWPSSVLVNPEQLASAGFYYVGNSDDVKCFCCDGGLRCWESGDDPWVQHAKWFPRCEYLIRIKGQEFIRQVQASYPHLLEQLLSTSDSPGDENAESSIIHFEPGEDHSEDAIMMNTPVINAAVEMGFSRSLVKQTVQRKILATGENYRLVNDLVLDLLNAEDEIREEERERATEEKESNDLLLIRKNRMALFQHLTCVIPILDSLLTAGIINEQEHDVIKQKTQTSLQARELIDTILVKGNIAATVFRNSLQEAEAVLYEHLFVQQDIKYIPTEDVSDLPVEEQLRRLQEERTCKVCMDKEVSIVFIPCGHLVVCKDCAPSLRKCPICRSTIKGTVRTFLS

Compound: CN[C@@H](C)C(=O)N[C@H](C(=O)N1CCC[C@H]1C(=O)N[C@H]1c2ccccc2C[C@H]1OCC#CC#CCO[C@@H]1Cc2ccccc2[C@@H]1NC(=O)[C@@H]1CCCN1C(=O)[C@@H](NC(=O)[C@H](C)NC)C1CCCCC1)C1CCCCC1.Cl.Cl
solubility [7]: > 7000 µg/mL

Compound: CN[C@@H](C)C(=O)N[C@H](C(=O)N1CCC[C@H]1C(=O)N[C@H]1c2ccccc2C[C@H]1OCC#CC#CCO[C@@H]1Cc2ccccc2[C@@H]1NC(=O)[C@@H]1CCCN1C(=O)[C@@H](NC(=O)[C@H](C)NC)C1CCCCC1)C1CCCCC1 [listing 1 of 2 here]
Stability [12]: Unstable
Stability [13]: Unstable
Stability [14]: Stable
Stability [15]: Stable
IC50 [16]: 21 nM
IC50 [17]: 21 nM
AUC [18]: 166 ng·h/mL
half-life [19]: 0.5 h
Vd [20]: 0.8 L/kg
clearance [21]: 50 mL/min/kg
Papp A→B [22]: < 0.1 ×10⁻⁶ cm/s
GI50 (MDA-MB-231 [5]): < 0.06 nM
EC50 [6]: 0.1 nM
IC50 [23]: 15 nM
IC50 [24]: 15 nM

Compound: CN[C@@H](C)C(=O)N[C@H](C(=O)N1CCC[C@H]1C(=O)N[C@H]1c2ccccc2C[C@H]1OCC#CC#CCO[C@@H]1Cc2ccccc2[C@@H]1NC(=O)[C@@H]1CCCN1C(=O)[C@@H](NC(=O)[C@H](C)NC)C1CCCCC1)C1CCCCC1 [listing 2 of 2 here]
growth inhibition (GI) (BT-549): Active
growth inhibition (GI) (647-V): Active
growth inhibition (GI) (MIA PaCa-2): Active
growth inhibition (GI) (Homo sapiens): Active
TGI (MDA-MB-231 [25]): Active
Activity (Mus musculus [26]): Active
Activity (Mus musculus [27]): Active
Activity (MDA-MB-231 [28]): Active
Activity (MDA-MB-231 [29]): Active
inhibition [30]: Active
Activity [31]: inactive
Activity [32]: Active
Activity [33]: Dose-dependent effect

Other lines, results leading:

AUC [1]: 262 ng·h/mL
half-life [2]: 3.6 h
Vd [3]: 1.4 L/kg
clearance [4]: 45 mL/min/kg
GI50 (MDA-MB-231 [5]): < 0.1 nM
EC50 [6]: 0.1 nM
Compound: CN[C@@H](C)C(=O)N[C@H](C(=O)N1CCC[C@H]1C(=O)N[C@H]1c2ccccc2C[C@H]1OCCCCCCO[C@@H]1Cc2ccccc2[C@@H]1NC(=O)[C@@H]1CCCN1C(=O)[C@@H](NC(=O)[C@H](C)NC)C1CCCCC1)C1CCCCC1

AUC [8]: 206 ng·h/mL
half-life [9]: 1.2 h
Vd [10]: 1.9 L/kg
clearance [11]: 80 mL/min/kg
GI50 (MDA-MB-231 [5]): < 0.1 nM
EC50 [6]: 0.6 nM
Compound: CN[C@@H](C)C(=O)N[C@H](C(=O)N1CCC[C@H]1C(=O)N[C@H]1c2ccccc2C[C@H]1OCCOCCO[C@@H]1Cc2ccccc2[C@@H]1NC(=O)[C@@H]1CCCN1C(=O)[C@@H](NC(=O)[C@H](C)NC)C1CCCCC1)C1CCCCC1
